Measurements gathered from unrelated publications.
Compare with care: the assays were run in different laboratories.
Target: Tyrosine-protein kinase Fes/Fps (FES, Homo sapiens, UniProt P07332)

For O=C1Nc2ccc(Cl)cc2C1=Cc1cc(Cl)c(O)c(Cl)c1, the remaining signal was 93.7% (cell-free assay; 0.5 µM).
For CC/C(=N\NC(=O)NCc1cccc(O)c1)c1ccc(O)c(C)c1O, the inhibition was 1.2% (enzyme activity, inhibitor; 0.1 µM).
For CCC(=O)N[C@@H]1CC[C@H](C(=O)N(C)c2ccc(-c3nc4ccccc4o3)cc2)C1, the remaining binding was 96% (cell-free assay, competition with immobilised ligand; 1 µM).
The remaining signal of CNC(=O)c1cc(Oc2ccc(NC(=O)Nc3ccc(Cl)c(C(F)(F)F)c3)cc2)ccn1 is reported as 104% (cell-free assay; 0.5 µM).
With C[C@@H]1CN(c2cc(-c3n[nH]c4ccc(OC5(C)CC5)cc34)ncn2)C[C@H](C)O1 the remaining binding was 87% (cell-free assay, competition with immobilised ligand; 0.1 µM).
With Cc1cnc(NC2CCOCC2)nc1-n1cnc(C(=O)NC(CN)c2cc(F)cc(Cl)c2)c1 (stereo not shown) the remaining activity was 102% (enzyme activity, inhibitor, radiometric; 1 µM).
C=CC(=O)Nc1cc(Nc2nccc(Nc3cc(Cl)c(F)cc3C(C)(C)O)n2)c(OC)cc1N1CC[C@@H](N(C)C)C1 has an inhibition of 65% (enzyme activity, inhibitor; 1 µM).
Cc1ccc(C(=O)NCc2ccsc2)cc1C#Cc1cn(C(C)C)c2ncnc(N)c12 has an activity vs control of 93% (enzyme activity, inhibitor; 1 µM).
With CN([C@@H]1CCc2c(CC(=O)O)c3cc(S(C)(=O)=O)ccc3n2C1)S(=O)(=O)c1ccc(F)cc1 the remaining binding was 92% (cell-free assay, competition with immobilised ligand; 1 µM).
For Cc1cc(NC(=O)c2cccc3cc(-c4cccc5[nH]nc(N)c45)ccc23)ccc1F, the activity vs control was 97% (enzyme activity, inhibitor; 0.1 µM).
With CNc1cc(Oc2cc(C(=O)Nc3cc(N4CCN(C)CC4)cc(C(F)(F)F)c3)ccc2C)ncn1 the inhibition was -21.4% (target engagement in cells, inhibitor, chemoproteomics; Huh-7; 1 µM).
The remaining binding of CN(c1ccnc(CNc2nc(Nc3ccc4c(c3)CC(=O)N4)ncc2C(F)(F)F)n1)S(C)(=O)=O is reported as 74% (cell-free assay, competition with immobilised ligand; 1 µM).
The remaining activity of Cc1ccc(C(=O)Nc2ccc(CN3CCN(C)CC3)c(C(F)(F)F)c2)cc1C#Cc1cnc2cccnn12 is reported as 100% (enzyme activity; 23.5 nM).
For N#CCCc1ccc2c(c1)-c1[nH]c3ccc([N+](=O)[O-])cc3c1CC(=O)N2, the remaining signal was 37.9% (cell-free assay; 0.5 µM).
CC(C)(O)[C@H]1CC[C@H](Nc2ccc3ncc(-c4cccc(C(F)(F)F)c4)n3n2)CC1 has a remaining activity of 95.4% (enzyme activity, inhibitor; 1 µM).
For O=C(Nc1cnn(-c2csc(C(=O)NC3COC3)c2)c1)Nc1c(F)cccc1Cl, the remaining activity was 87.8% (enzyme activity, inhibitor; 5 µM).
CNCc1ccc(-c2cc(-c3nc(-c4ccc(S(=O)(=O)C(C)C)cc4)cnc3N)on2)cc1 gave an inhibition of 0% (enzyme activity, inhibitor; 2 µM).
C[C@@H]1CN(c2cc(-c3nn(C)c4ccc(OC5(C)CC5)cc34)ncn2)C[C@H](C)O1 gave a remaining binding of 93% (cell-free assay, competition with immobilised ligand; 1 µM).
For COc1cc2ncnc(Nc3ccc(Oc4ccccc4)cc3C)c2cc1OC, the inhibition was 27% (enzyme activity, inhibitor; 1 µM).
With Nc1ncnc2occ(-c3ccc(NC(=O)Nc4cc(C(F)(F)F)ccc4F)cc3)c12 the remaining signal was 4.1% (cell-free assay, inhibitor; 20 µM).
For O=C(O)[C@@H]1[C@@H](Cn2nnc3ccccc3c2=O)CC[C@H]1C(=O)c1ccc(OCCC2CCOCC2)cc1, the remaining binding was 100% (cell-free assay, competition with immobilised ligand; 1 µM).
The remaining activity of CC(C)(C)c1nc2c(s1)c1nc(N)ncc1c1ccc(NS(=O)(=O)c3c(F)cccc3F)c(F)c12 is reported as 93% (enzyme activity, inhibitor, radiometric; 1 µM).
